Experimental data from ChEMBL document CHEMBL4431310, “Characterization and in vitro activity of a branched peptide boronic acid that interacts with HIV-1 RRE RNA” (Bioorg Med Chem, 2016).
The source made the active and inactive calls. The rule behind the calls is not given here. Where a SMILES comes first, the peptide text is derived from it. Side-chain parts run from the residue outwards. [ ]: non-standard residue; d: D form. The star is where a group is joined. X4 = NCCCC[C@H](NC(=O)[C@@H](N)CCCCNC(=O)c1ccc(B(O)O)cc1)C(=O)N[C@@H](Cc1ccc(B(O)O)cc1)C(=O)*; X1 = N[C@@H](Cc1ccc(B(O)O)cc1)C(=O)N[C@@H](Cc1ccc(O)cc1)C(=O)N[C@@H](Cc1ccc(B(O)O)cc1)C(=O)*; X2 = NCCCC[C@H](NC(=O)[C@@H](N)CCCCN)C(=O)N[C@@H](CCCCNC(=O)c1ccc(B(O)O)cc1)C(=O)*; X3 = NCCCC[C@H](N)C(=O)N[C@@H](CCCCNC(=O)c1ccc(B(O)O)cc1)C(=O)*; Phe(4-B(OH)2) = N[C@@H](Cc1ccc(B(O)O)cc1)C(=O)O; Benzoyl(4-B(OH)2) = O=C(c1ccc(B(O)O)cc1)*

Legend:
[1] = target: Rev responsive element (RRE) RNA; assay: Binding affinity to HIV-1 RRE 2B RNA measured after 4 hrs by dot blot assay; assay type: nucleic-acid assay, Human immunodeficiency virus 1
Procedure, shortened: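 RNA at 0.4 nM titrated with peptide 0.001–100 µM for 4 h at rt, filtered through nitrocellulose, washed twice, imaged by phosphorimaging. Kd from four-parameter logistic fit of densitometry; triplicate, SD reported.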

[2] = test system: Human immunodeficiency virus 1; assay: Antiviral activity against HIV-1 NL4-3 infected monkey 5BD.1 cells assessed as reduction in p24 production at 10 uM measured over 24 hrs by p24 ELISA; assay type: functional
[3] = test system: Human immunodeficiency virus 1; assay: Antiviral activity against HIV-1 NL4-3 infected in human U87 cells expressing CD4.CXCR4 assessed as inhibition of p24 production at 10 uM measured after 4 days by p24 ELISA; assay type: functional, organism-based
[4] = Toxicity against human U87 cells expressing CD4.CXCR4 assessed as cell viability at 10 uM measured after 24 hrs by MTT assay; assay type: cell-based, U-87MG ATCC; conditions: read-out: Activity
[5] = test system: Human immunodeficiency virus 1; assay: Antiviral activity against HIV-1 NL4-3 infected in human U87 cells expressing CD4.CXCR4 assessed as inhibition of p24 production measured after 4 days by p24 ELISA; assay type: functional, organism-based
[6] = test system: Rev responsive element (RRE) RNA; assay: Binding affinity to HIV-1 RRE 2B RNA assessed as protection against RNase T1-mediated RRE 2B cleavage preincubated for 4 hrs followed by addition of RNase T1 measured up to 20 uM after 1 hr by nuclease protection assay; assay type: nucleic-acid assay; conditions: Human immunodeficiency virus 1
Procedure, shortened: (§1)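 5'-32P-labeled RRE IIB (10 nM) mixed with unlabeled RRE IIB (200 nM), heated to 95 °C for 3 min and snap-cooled. Incubated with peptide (up to 20 µM) on ice for 4 h in 10 mM Tris pH 7, 100 mM KCl, 10 mM MgCl2. Digested on ice with RNase V1 (0.002 U, 10 min), RNase T1 (1 U, 1 h) or RNase A (20 ng, 1 h). Stopped with inactivation/precipitation buffer, run on 12% urea PAGE, read by autoradiography against an alkaline hydrolysis ladder.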

[7] = test system: Rev responsive element (RRE) RNA; assay: Binding affinity to HIV-1 RRE 2B RNA assessed as protection against RNase T1-mediated RRE 2B cleavage at G10 and G11 preincubated for 4 hrs followed by addition of RNase T1 at 20 uM measured after 1 hr by nuclease protection assay; assay type: nucleic-acid assay; conditions: Human immunodeficiency virus 1; procedure, shortened: as §1
[8] = test system: Rev responsive element (RRE) RNA; assay: Binding affinity to HIV-1 RRE 2B RNA assessed as protection against RNase A-mediated RRE 2B cleavage at C21 and U24 preincubated for 4 hrs followed by addition of RNase A measured up to 20 uM after 1 hr by nuclease protection assay; assay type: nucleic-acid assay; conditions: Human immunodeficiency virus 1; procedure, shortened: as §1
[9] = target: Rev responsive element (RRE) RNA; assay: Binding affinity to HIV-1 RRE 2B RNA in presence of 1000-fold excess tRNA; assay type: nucleic-acid assay, Human immunodeficiency virus 1
[10] = target: Rev responsive element (RRE) RNA; assay: Binding affinity to HIV-1 RRE 2B RNA measured after 4 hrs by EMSA; assay type: nucleic-acid assay, Human immunodeficiency virus 1
HeLa = assay: Cytotoxicity in human HeLa cells assessed as cell viability at 100 nM to 10 uM measured over 24 hrs by MTT assay; assay type: cell-based; conditions: 0.1 µM
[11] = test system: Rev responsive element (RRE) RNA; assay: Binding affinity to HIV-1 RRE 2B RNA assessed as protection against RNase A-mediated RRE 2B cleavage at C33 of loop B preincubated for 4 hrs followed by addition of RNase A at 20 uM measured after 1 hr by nuclease protection assay; assay type: nucleic-acid assay; conditions: Human immunodeficiency virus 1; procedure, shortened: as §1
[12] = Binding affinity to HIV-1 TAR RNA; set-up: species or system Human immunodeficiency virus 1
[13] = test system: Rev responsive element (RRE) RNA; assay: Binding affinity to HIV-1 RRE 2B RNA assessed as protection against RNase V1-mediated RRE 2B cleavage at G17 and C18 preincubated for 4 hrs followed by addition of RNase V1 measured after 10 mins by nuclease protection assay; assay type: nucleic-acid assay; conditions: Human immunodeficiency virus 1; procedure, shortened: as §1
[14] = test system: Human immunodeficiency virus 1; assay: Antiviral activity against HIV-1 NL4-3 infected in human U87 cells expressing CD4.CXCR4 assessed as inhibition of p24 production at 100 uM measured after 4 days by p24 ELISA; assay type: functional, organism-based
[15] = test system: Rev responsive element (RRE) RNA; assay: Binding affinity to HIV-1 RRE 2B RNA assessed as protection against RNase A-mediated RRE 2B cleavage at U9 and G34 preincubated for 4 hrs followed by addition of RNase A at 20 uM measured after 1 hr by nuclease protection assay; assay type: nucleic-acid assay; conditions: Human immunodeficiency virus 1; procedure, shortened: as §1
[16] = test system: Rev responsive element (RRE) RNA; assay: Selectivity ratio of Kd for HIV-1 RRE 2B RNA to Kd for HIV-1 RRE 2B RNA in presence of 1000-fold excess tRNA; assay type: nucleic-acid assay; conditions: Human immunodeficiency virus 1

With `C[C@@H](O)[C@H](NC(=O)[C@H](Cc1ccc(B(O)O)cc1)NC(=O)[C@H](CCCCNC(=O)[C@H](CCCCNC(=O)c1ccc(B(O)O)cc1)NC(=O)[C@H](CCCCN)NC(=O)[C@@H](N)CCCCN)NC(=O)[C@H](CCCCNC(=O)c1ccc(B(O)O)cc1)NC(=O)[C@H](CCCCN)NC(=O)[C@@H](N)CCCCN)C(=O)N[C@@H](CO)C(=O)N[C@@H](Cc1ccc(O)cc1)C(=O)O` (H-KKK(Benzoyl(4-B(OH)2))K(X2)[Phe(4-B(OH)2)]TSY-OH) the Kd [1] was 26.8 µM, the inhibition [2] was “Active” and the inhibition [3] was “inactive”.

With `CCc1c(C)nc2sc(C(N)=O)c(N)c2c1C` the inhibition [2] was “Active”.

`NCCCC[C@H](NC(=O)[C@H](CC(N)=O)NC(=O)[C@H](CCCCN)NC(=O)[C@H](Cc1ccc(B(O)O)cc1)NC(=O)[C@H](Cc1ccc(O)cc1)NC(=O)[C@@H](N)Cc1ccc(B(O)O)cc1)C(=O)N[C@@H](CO)C(=O)N[C@@H](Cc1ccc(O)cc1)C(=O)O` (H-[Phe(4-B(OH)2)]Y[Phe(4-B(OH)2)]KNKSY-OH) showed a Kd [1] of 17.7 µM.

In the case of `NCCCC[C@H](NC(=O)[C@H](CCCCN)NC(=O)[C@H](CCCCNC(=O)[C@H](Cc1ccccc1)NC(=O)[C@H](CCCCNC(=O)c1ccc(B(O)O)cc1)NC(=O)[C@@H](N)CCCCN)NC(=O)[C@H](Cc1ccccc1)NC(=O)[C@H](CCCCNC(=O)c1ccc(B(O)O)cc1)NC(=O)[C@@H](N)CCCCN)C(=O)N[C@@H](Cc1c[nH]c2ccccc12)C(=O)N[C@@H](Cc1ccc(O)cc1)C(=O)O` (H-KK(Benzoyl(4-B(OH)2))FK([Phe-X3])KKWY-OH), the Kd [1] is reported as 27.2 µM, the inhibition [2] is reported as “Active” and the inhibition [3] is reported as “inactive”.

With `NCCCC[C@H](NC(=O)[C@H](CC(N)=O)NC(=O)[C@H](CCCCNC(=O)[C@H](Cc1ccc(B(O)O)cc1)NC(=O)[C@H](Cc1ccc(O)cc1)NC(=O)[C@@H](N)Cc1ccc(B(O)O)cc1)NC(=O)[C@H](Cc1ccc(B(O)O)cc1)NC(=O)[C@H](Cc1ccc(O)cc1)NC(=O)[C@@H](N)Cc1ccc(B(O)O)cc1)C(=O)N[C@@H](CO)C(=O)N[C@@H](Cc1ccc(O)cc1)C(=O)O` (H-[Phe(4-B(OH)2)]Y[Phe(4-B(OH)2)]K(X1)NKSY-OH) the Kd [1] was 8.7 µM, the viability at 24 h, 10 µM [4] was over 80% and the inhibition [5] was “Dose-dependent effect”. The IC50 ([5]; Human immunodeficiency virus 1, NL4-3, U-87 MG, 96 h) was 5 µM, the Activity [6] was “inactive” and the Activity [7] was “inactive”. The Activity [8] was “Active”, the Kd [9] was 26.4 µM and the Kd [10] was 4.6 µM. For the same compound, the Activity (HeLa) was “Non-Toxic”, the inhibition at 10 µM ([2]; Human immunodeficiency virus 1, NL4-3, in Primates) was 70% and the Activity [11] was “inactive”. For the same compound, the Kd [12] was 5.2 µM, the Activity [13] was “Dose-dependent effect” and the inhibition [14] was “Active”. The Activity [15] was “inactive”, the Selectivity ratio [16] was 3 and the inhibition [3] was “Active”.

For `NCCCC[C@H](NC(=O)[C@H](CC(N)=O)NC(=O)[C@H](Cc1ccc(B(O)O)cc1)NC(=O)[C@H](Cc1ccc(O)cc1)NC(=O)[C@H](Cc1ccc(B(O)O)cc1)NC(=O)[C@H](Cc1ccc(B(O)O)cc1)NC(=O)[C@H](Cc1ccc(O)cc1)NC(=O)[C@@H](N)Cc1ccc(B(O)O)cc1)C(=O)N[C@@H](CO)C(=O)N[C@@H](Cc1ccc(O)cc1)C(=O)O` (H-[Phe(4-B(OH)2)]Y[Phe(4-B(OH)2)][Phe(4-B(OH)2)]Y[Phe(4-B(OH)2)]NKSY-OH), the Kd [1] was 27.2 µM.

For `NCCCC[C@H](NC(=O)[C@H](CCCCN)NC(=O)[C@H](CCCCNC(=O)c1ccc(B(O)O)cc1)NC(=O)[C@H](CCCCNC(=O)[C@H](Cc1ccc(B(O)O)cc1)NC(=O)[C@H](CCCCN)NC(=O)[C@@H](N)CCCCNC(=O)c1ccc(B(O)O)cc1)NC(=O)[C@H](Cc1ccc(B(O)O)cc1)NC(=O)[C@H](CCCCN)NC(=O)[C@@H](N)CCCCNC(=O)c1ccc(B(O)O)cc1)C(=O)N[C@@H](Cc1ccc(O)cc1)C(=O)O` (H-K(Benzoyl(4-B(OH)2))K[Phe(4-B(OH)2)]K(X4)K(Benzoyl(4-B(OH)2))KKY-OH), the Kd [1] was 3.3 µM, the inhibition [2] was “Active” and the inhibition [3] was “inactive”.
